Experiments:
[1] = target: Histamine H1 receptor (Rattus norvegicus, UniProt P31390); test: Binding affinity to histamine H1 receptor in rat brain membranes was evaluated using [3H]-pyrilamine as radioligand; type: cell membranes
[2] = test system: Cavia porcellus; test: Compound tested for its %inhibition of guinea pig bronchospasm at a peroral dose of 10 mg/Kg and after 2 hr followed by iv challenge with 10 ug/Kg of histamine
[3] = test system: Cavia porcellus; test: as above; remark: listed apart in the source
[4] = test system: Cavia porcellus; test: Compound tested for its %inhibition of guinea pig bronchospasm at a peroral dose of 3 mg/Kg and after 2 hr followed by iv challenge with 0.4 ug/Kg of histamine
[5] = test system: Cavia porcellus; test: Compound tested for its %inhibition of guinea pig bronchospasm at a peroral dose of 10 mg/kg and after 2 hr followed by iv challenge with 0.4 micro g/kg of histamine.; type: functional; settings: Bronchiole, route oral
[6] = test system: Cavia porcellus; test: Compound tested for its %inhibition of guinea pig bronchospasm at a peroral dose of 10 mg/kg and after 2 hr followed by iv challenge with 0.4 micro g/kg of PAF.; type: functional; settings: Bronchiole, route oral
Summary of the method: (§1)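 Compound given orally 2 h before an iv PAF challenge at 0.4 µg/kg. Values are reported as mean ± standard error of the mean unless noted otherwise, with N animals per determination.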

[7] = %inhibition of guinea pig bronchospasm at a peroral dose of 10 mg/kg and after 2 hr followed by iv challenge with 0.4 micro g/kg of PAF; type: functional; settings: Cavia porcellus, Bronchiole, route oral; summary of the method: as §1
[8] = test system: Cavia porcellus; test: Compound tested for inhibition of guinea pig bronchospasm at a peroral dose of 10 mg/Kg and after 2 hr followed by iv challenge with 0.4 ug/Kg of PAF; type: functional, Bronchiole

Sequence of Histamine H1 receptor (P31390 whole entry): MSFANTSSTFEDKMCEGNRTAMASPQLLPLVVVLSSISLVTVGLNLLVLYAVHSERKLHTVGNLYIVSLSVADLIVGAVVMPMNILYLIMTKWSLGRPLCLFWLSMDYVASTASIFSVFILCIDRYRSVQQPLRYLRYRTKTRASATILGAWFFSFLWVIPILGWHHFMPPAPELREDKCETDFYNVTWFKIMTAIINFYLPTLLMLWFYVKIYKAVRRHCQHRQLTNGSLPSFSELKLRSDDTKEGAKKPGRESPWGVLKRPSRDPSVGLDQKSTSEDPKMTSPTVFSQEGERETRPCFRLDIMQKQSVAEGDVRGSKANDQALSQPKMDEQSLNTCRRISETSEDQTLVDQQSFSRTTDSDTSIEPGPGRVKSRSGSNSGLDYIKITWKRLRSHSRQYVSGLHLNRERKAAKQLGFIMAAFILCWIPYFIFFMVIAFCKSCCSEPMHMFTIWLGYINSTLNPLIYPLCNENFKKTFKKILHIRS

| Structure (SMILES) | Ki [1] [nM] | further results |
| --- | --- | --- |
| CC(=O)N1CCC(=C2c3cc(Cl)c(Cl)cc3CCc3cccnc32)CC1 | 3100 | – |
| CC(=O)N1CCC(=C2c3cc(Cl)ccc3CCc3cccnc32)CC1 | 1500 | – |
| CC(C)(C)C(=O)N1CCC(=C2c3ccc(Cl)cc3CCc3cccnc32)CC1 | 81 | – |
| CC(=O)N1CCC(=C2c3cc(F)c(F)cc3CCc3cccnc32)CC1 | 10000 | Inhibition [2]: 0% |
| CC(=O)N1CCC(=C(c2ccc(Cl)cc2)c2ccccn2)CC1 | > 6300 | – |
| O=C(c1ccccc1)N1CCC(=C2c3ccc(Cl)cc3CCc3cccnc32)CC1 | 190 | – |
| CC(=O)C1CCC(=C2c3ccc(Cl)cc3CCc3cccnc32)CC1 (stereo not given) | 1200 | – |
| CC(=O)N(C)CC/C=C1/c2ccc(Cl)cc2CCc2cccnc21 | 850 | – |
| CC(=O)N1CCC(=C2c3ccc(O)cc3CCc3cccnc32)CC1 | > 6300 | – |
| CC(=O)N1CCC(=C2c3ccc(Br)cc3CCc3cccnc32)CC1 | – | Inhibition [3]: 99% |
| CCCC(=O)N1CCC(=C2c3ccc(Cl)cc3CCc3cccnc32)CC1 | 51 | – |
| O=CN1CCC(=C2c3ccc(Cl)cc3CCc3cccnc32)CC1 | 21 | – |
| CC(=O)N1CCC(=C2c3ccc(F)cc3CCc3cccnc32)CC1 | 720 | Inhibition [4]: 79% |
| Cc1nnc2n1-c1sc(CCC(=O)N3CCOCC3)cc1C(c1ccccc1Cl)=NC2 [APAFANT] | – | inhibition in vivo at 10 mg/kg [5]: 7%; inhibition in vivo at 10 mg/kg [6]: 60%; inhibition in vivo at 10 mg/kg [7]: 99% |
| CC(=O)N1CCC(=C2c3ccccc3CCc3cccnc32)CC1 | 2000 | Inhibition [2]: 96%; Inhibition [8]: 44% |
| CC(=O)N1CCC(=C2c3cc(F)ccc3CCc3cccnc32)CC1 | 2900 | – |
| COc1ccc2c(c1)CCc1cccnc1C2=C1CCN(C(C)=O)CC1 | 1600 | – |
| CN1CCC(=C2c3ccccc3CCc3cccnc32)CC1 [AZATADINE] | 3.9 | – |
| CCC(=O)N1CCC(=C2c3ccc(Cl)cc3CCc3cccnc32)CC1 | 48 | – |
| CC(=O)N1CCC(=C2c3ccccc3CCc3ccccc32)CC1 | 5000 | – |
| CC(=O)N(C)CC/C=C1\c2ccc(Cl)cc2CCc2cccnc21 | 290 | – |
| CC(=O)N1CCC(=C2c3ccc(C)cc3CCc3cccnc32)CC1 | 190 | – |
| CC(=O)N1CCC(=C2c3ccc(Cl)cc3CCc3cccnc32)CC1 [SCH-37370] | 320 | Inhibition [3]: 99% |

— ChEMBL document CHEMBL1125750, “Dual antagonists of platelet activating factor and histamine. Identification of structural requirements for dual activity of N-Acyl-4-(5,6-dihydro-11H-benzo [5,6]cyclohepta-[1,2-b]pyridin-11-ylidene)piperidines” (J Med Chem, 1991)
